Experimental data reported in ChEMBL document CHEMBL1138658, “Novel 2-aminotetralin and 3-aminochroman derivatives as selective serotonin 5-HT7 receptor agonists and antagonists” (J Med Chem, 2004).

Tests used:
[1] = target: T1, 5-hydroxytryptamine receptor 1A (Rattus norvegicus, UniProt P19327); experiment: Inhibition of [3H]8-OH-DPAT binding to rat 5-hydroxytryptamine 1A receptor
T1 sequence (P19327 whole entry): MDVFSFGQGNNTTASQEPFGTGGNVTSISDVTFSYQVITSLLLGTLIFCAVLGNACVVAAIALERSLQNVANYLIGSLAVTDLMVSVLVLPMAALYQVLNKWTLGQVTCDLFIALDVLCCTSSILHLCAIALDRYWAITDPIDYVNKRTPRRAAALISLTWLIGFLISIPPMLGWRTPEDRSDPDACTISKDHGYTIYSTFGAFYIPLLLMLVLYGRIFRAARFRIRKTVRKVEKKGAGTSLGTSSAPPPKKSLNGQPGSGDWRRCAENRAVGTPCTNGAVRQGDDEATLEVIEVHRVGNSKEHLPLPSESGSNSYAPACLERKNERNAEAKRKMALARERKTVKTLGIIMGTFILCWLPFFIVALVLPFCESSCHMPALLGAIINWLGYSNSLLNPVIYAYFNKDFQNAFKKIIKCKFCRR
Method in brief: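 Radioligand [3H]-8-OH-DPAT; receptor source either CHO cells expressing human 5-HT1A or rat hippocampal cells.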

[2] = target: 5-hydroxytryptamine receptor 7 (Rattus norvegicus, UniProt P32305); experiment: Inhibition of [3H]-5-HT binding to rat 5-hydroxytryptamine 7 receptor
Method in brief: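 Rat 5-HT7 receptor expressed in CHO or Sf9 cells; [3H]-5-HT radioligand displacement.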

[3] = organism: Rattus norvegicus; experiment: Inhibition of 3[H]8-OH--DPAT and [3H]5-HT binding to 5-hydroxytryptamine 1A receptor and 5-hydroxytryptamine 7 receptor in rat
Method in brief: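 Displacement binding with [3H]-8-OH-DPAT at 5-HT1A in rat hippocampal cells, and with [3H]-5-HT at rat 5-HT7 expressed in CHO or Sf9 cells.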

[4] = target: 5-hydroxytryptamine receptor 7 (Rattus norvegicus) (UniProt P32305); experiment: Stimulation of cAMP production in CHO cells expressing rat 5-hydroxytryptamine 7 receptor; format: functional, cell-based
Method in brief: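 cAMP production in CHO cells expressing rat 5-HT7 receptor. Efficacy is expressed as percent of the 5-HT-stimulated production.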

[5] = target: D(2) dopamine receptor (Homo sapiens) (UniProt P14416); experiment: Inhibition of [3H]raclopride binding to Dopamine receptor D2A in human
[6] = target: 5-hydroxytryptamine receptor 7 (Rattus norvegicus) (UniProt P32305); experiment: Stimulation of cAMP production in CHO cells expressing rat 5-hydroxytryptamine 7 receptor; Antagonist; format: functional, cell-based; settings: filed as antagonist
Method in brief: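 Functional assay in CHO cells expressing rat 5-HT7 receptor, read as cAMP production. Efficacy is expressed as % of the cAMP production stimulated by 5-HT.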

Chain of 5-hydroxytryptamine receptor 7 (P32305 whole entry): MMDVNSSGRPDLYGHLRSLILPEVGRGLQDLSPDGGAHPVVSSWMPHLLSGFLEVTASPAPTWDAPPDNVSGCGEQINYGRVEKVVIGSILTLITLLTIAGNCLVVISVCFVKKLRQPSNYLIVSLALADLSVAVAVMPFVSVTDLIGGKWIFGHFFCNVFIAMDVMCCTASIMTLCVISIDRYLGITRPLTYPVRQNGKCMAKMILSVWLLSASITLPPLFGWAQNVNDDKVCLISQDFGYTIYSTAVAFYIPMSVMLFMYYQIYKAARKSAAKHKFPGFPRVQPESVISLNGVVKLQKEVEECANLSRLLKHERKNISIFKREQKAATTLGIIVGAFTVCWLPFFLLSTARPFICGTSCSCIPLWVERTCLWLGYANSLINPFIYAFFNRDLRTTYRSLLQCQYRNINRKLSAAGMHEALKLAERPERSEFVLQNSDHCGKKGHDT
Chain of 5-hydroxytryptamine receptor 7 (Rattus norvegicus) (P32305 whole entry): as above
Chain of D(2) dopamine receptor (Homo sapiens) (P14416 whole entry, looked up): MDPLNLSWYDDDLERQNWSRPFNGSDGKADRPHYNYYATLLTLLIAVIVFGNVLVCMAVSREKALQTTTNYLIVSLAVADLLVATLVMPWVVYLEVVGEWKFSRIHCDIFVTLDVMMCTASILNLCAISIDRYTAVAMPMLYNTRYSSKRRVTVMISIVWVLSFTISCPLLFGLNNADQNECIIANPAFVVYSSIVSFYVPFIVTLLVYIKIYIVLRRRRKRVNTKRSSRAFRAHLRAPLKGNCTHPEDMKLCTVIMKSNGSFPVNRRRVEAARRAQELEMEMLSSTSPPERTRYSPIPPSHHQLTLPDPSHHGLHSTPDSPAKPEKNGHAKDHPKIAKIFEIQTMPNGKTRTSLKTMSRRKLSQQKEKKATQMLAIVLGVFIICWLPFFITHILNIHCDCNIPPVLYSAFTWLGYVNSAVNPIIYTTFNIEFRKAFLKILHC

Structure (SMILES)	Ki [1] [nM]	Ki [2] [nM]	Ratio [3]	Efficacy [4] [%]	Ki [5] [nM]	Efficacy [6]
CCCN(CCC)[C@H]1COc2c(cccc2-c2c(OC)cccc2OC)C1	174	6.44	27	154		
CCCN(CCC)[C@H]1COc2c(cccc2-c2ccccc2OC)C1	10.3	2.7	3.8	100	512	
CCCN(CCC)[C@H]1CCc2c(cccc2-c2ccc(OC)cc2)C1	1.49	12.4	0.12			
O=C1c2ccccc2CCCN1CCN1CCC(n2c(=O)[nH]c3cc(F)ccc32)CC1	479	2.24				
COc1cccc(OC)c1-c1cccc2c1CC[C@H](N)C2	> 1000	78.7	> 12.7			
CCCN(CCC)[C@H]1COc2c(cccc2-c2ccc(OC)cc2)C1	1.31	12.6		91		
Cc1cccc(C#N)c1-c1cccc2c1-c1cccc3c1[C@@H](C2)N(C)CC3	142		37		498	Antagonist
O=S(=O)(c1ccc2c(c1)CC=C2)N1CCC[C@@H]1CCN1CCC(Oc2ccc(Cl)cc2)CC1	562	1.99	282			Antagonist
O=C1c2ccccc2CCCN1CCN1CCC(n2c(O)nc3cc(F)ccc32)CC1						Antagonist
COc1cccc(OC)c1-c1cccc2c1OC[C@H](N(C)C)C2	> 1000	5.29	> 189	28		
O=C1Nc2cccc3c2C1(CCCCN1CCc2sccc2C1)CCC3 (configuration not stated)	513	6.46	79			Antagonist
CCCN(CCC)[C@@H]1COc2c(cccc2-c2ccccc2OC)C1	680	364	1.9		2110	
CCCN(CCC)[C@H]1CCc2c(cccc2-c2ccccc2OC)C1	11.7	1.73	6.8	100		
CCCN(CCC)[C@H]1CCc2c(cccc2-c2ccccc2)C1	0.87	3.38	0.26	100		
CCCN(CCC)[C@H]1COc2c(cccc2-c2ccccc2)C1	1.23	2.92		100		
